# Measured values reported in PMC4263960 (Pediatric blood & cancer, 2013).
# Key:
# [1] = tested on: BT-39 glioblastoma xenograft; test: PPTP in vivo xenograft testing, BT-39; parameters: species or system mice
# [2] = Tolerability in xenograft-bearing mice; assay type: in vivo
# [3] = tested on: NALM-6 cell line; test: DIMSCAN in vitro cytotoxicity testing, NALM-6; assay type: cell-based
# Procedure, shortened: (§1)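 Test compound incubated with cells of a 24-line pediatric cancer panel for 96 h at 0.1 nM to 1 μM, then assessed by DIMSCAN. Relative IC50 (rIC50) derived per line. Panel comparison value is the panel rIC50 divided by the rIC50 of each cell line.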
# [4] = tested on: EW5 Ewing xenograft; test: PPTP in vivo xenograft testing, EW5; parameters: species or system mice
# [5] = tested on: Rh30 cell line; test: DIMSCAN in vitro cytotoxicity testing, Rh30; assay type: cell-based
# Procedure, shortened: as §1
# [6] = tested on: OS-33 osteosarcoma xenograft; test: PPTP in vivo xenograft testing, OS-33; parameters: species or system mice
# [7] = tested on: RD cell line; test: DIMSCAN in vitro cytotoxicity testing, RD; assay type: cell-based
# Procedure, shortened: as §1
# [8] = Eribulin pharmacokinetics in SCID mice
# [9] = 1 mg/kg IP Q4Dx3 repeated at Day 21
smiles,measurement,setting,value
C=C1C[C@@H]2CC[C@@]34C[C@H]5O[C@H]6[C@@H](O3)[C@H]3O[C@H](CC[C@@H]3O[C@H]6[C@H]5O4)CC(=O)C[C@@H]3[C@@H](OC)[C@@H](C[C@H](O)CN)O[C@H]3C[C@H]3O[C@@H](CC[C@@H]1O2)C[C@@H](C)C3=C [Eribulin],EFS activity,[1]; 1 mg/kg IP,"High (High activity requires: (a) an EFS T/C >2; (b) a significant difference in EFS distributions, and (c) a net reduction in median tumor volume for animals in the treated group at the end of treatment as compared to at treatment initiation)"
same,Response activity,[1]; 1 mg/kg IP,Int (intermediate activity by a score of ≥2 but <6)
same,T/C volume activity,[1]; 1 mg/kg IP,Low (Low activity = T/C >0.45)
same,EFS T/C,[1]; [9],>3.6
same,Median final RTV (CD45%),[1]; [9],0.5
same,Tumor volume T/C,"[1]; 1 mg/kg IP, Day 21 or earlier",1.00
same,toxicity rate in the treated groups,"[2]; 6 of 409 treated mice, control 1 of 401",1.5%
same,MTD at 6 weeks,"[2]; NOD-SCID, mouse, in vivo, ip",1.5 mg/kg
same,IC50,"[3]; Homo sapiens, NALM-6, 96 h, read-out: rIC50",590 pM
same,Panel rIC50/Line rIC50,[3]; NALM-6,0.46
same,Relative in/out%,[3]; NALM-6,−99%
same,Ymin % (observed),[3]; NALM-6,0.03%
same,EFS activity,[4]; 1 mg/kg IP,"Int (Intermediate activity = criteria (a) and (b) above, but not having a net reduction in median tumor volume for treated animals at the end of the study)"
same,Response activity,[4]; 1 mg/kg IP,Int (intermediate activity by a score of ≥2 but <6)
same,T/C volume activity,[4]; 1 mg/kg IP,High (High activity = T/C ≤0.15)
same,EFS T/C,[4]; [9],3.3
same,Median final RTV (CD45%),[4]; [9],>4
same,Time to event,[4]; [9],41.3
same,Tumor volume T/C,"[4]; 1 mg/kg IP, Day 21 or earlier",0.13
same,Panel rIC50/Line rIC50,[5]; Rh30,2.47
same,Relative in/out%,[5]; Rh30,−23%
same,Ymin % (observed),[5]; Rh30,12.75%
same,IC50,"[5]; Rh30, 96 h, read-out: rIC50",110 pM
same,EFS activity,[6]; 1 mg/kg IP,"High (High activity requires: (a) an EFS T/C >2; (b) a significant difference in EFS distributions, and (c) a net reduction in median tumor volume for animals in the treated group at the end of treatment as compared to at treatment initiation)"
same,Response activity,[6]; 1 mg/kg IP,High (A high level of activity is indicated by a score of 6 or more)
same,T/C volume activity,[6]; 1 mg/kg IP,Int (Intermediate activity = T/C ≤0.45 but >0.15)
same,EFS T/C,[6]; [9],>2.7
same,Median final RTV (CD45%),[6]; [9],0.2
same,Tumor volume T/C,"[6]; 1 mg/kg IP, Day 21 or earlier",0.24
same,Panel rIC50/Line rIC50,[7],1.92
same,Relative in/out%,[7],−18%
same,Ymin % (observed),[7],4.49%
same,IC50,"[7]; Homo sapiens, 96 h, read-out: rIC50",140 pM
same,AUC (area under the plasma drug concentration-time curve),"[8]; 1 mg/kg dose, SCID mice",658 ng·h/mL
same,AUC per course of treatment,"[8]; preclinical setting, three doses of 1 mg/kg per course","1,974 ng hour/ml"
